The record followed here is ChEMBL document CHEMBL1133619, “Use of an additional hydrophobic binding site, the Z site, in the rational drug design of a new class of stronger trypanothione reductase inhibitor, quaternary alkylammonium phenothiazines” (J Med Chem, 2000).

A word on the IC50: it is the concentration that inhibits the measured activity by half. A lower IC50 goes with inhibition by little substance. As usually defined, the Ki is a dissociation constant, usually derived from enzyme kinetics or from competition with a known ligand. By inhibition is commonly meant how much of the control response was suppressed.

Assay [1] has as its target T1, Trypanothione reductase (Trypanosoma cruzi, UniProt P28593). Briefly: (§1) Inhibitory activity against Trypanosoma cruzi trypanothione reductase.
For assay [2], the target named is T1, Trypanothione reductase. The description is as §1. In a few lines: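 T. cruzi TR, isolated enzyme (3 µg/mL), assayed at 25 °C in 0.02 M HEPES pH 7.25 with 0.15 M KCl, 1 mM EDTA and 0.1 mM NADPH. (ZCGdmapa)2 substrate was used at 0.24, 0.12, 0.06 or 0.03 mM, and Ki was fitted as linear competitive.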
The source holds these as a separate data set.

Assay [3] addresses T2, Glutathione reductase, mitochondrial (Homo sapiens, UniProt P00390).
T2 sequence (P00390 whole entry): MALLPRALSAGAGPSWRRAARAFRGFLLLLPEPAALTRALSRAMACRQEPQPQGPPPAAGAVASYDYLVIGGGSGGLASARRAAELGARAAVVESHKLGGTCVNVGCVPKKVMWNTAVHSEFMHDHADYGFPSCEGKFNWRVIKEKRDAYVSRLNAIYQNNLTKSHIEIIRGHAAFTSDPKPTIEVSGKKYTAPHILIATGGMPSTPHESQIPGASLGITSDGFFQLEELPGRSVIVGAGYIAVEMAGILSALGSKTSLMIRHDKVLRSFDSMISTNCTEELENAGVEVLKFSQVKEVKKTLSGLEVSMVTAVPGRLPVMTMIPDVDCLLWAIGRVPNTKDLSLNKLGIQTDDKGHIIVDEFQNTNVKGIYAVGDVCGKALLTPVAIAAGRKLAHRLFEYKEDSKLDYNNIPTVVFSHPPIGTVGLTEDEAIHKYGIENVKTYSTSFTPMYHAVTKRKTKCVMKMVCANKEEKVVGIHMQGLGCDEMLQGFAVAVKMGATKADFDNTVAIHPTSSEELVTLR
Description: Inhibitory activity against Human Erythrocyte glutathione reductase (GR).

Assay [4] has as its system Trypanosoma brucei. Briefly: Antiparasitic activity against Trypanosoma brucei. The format is functional. The note with it: read-out: ED50 (the source's name).
Assay [5] has as its system Trypanosoma brucei. Briefly: Activity against Trypanosoma brucei.
Assay [6] relates to Trypanosoma cruzi. Briefly: Antiparasitic activity against Trypanosoma cruzi at the dose of 3 uM. The format is functional.
Assay [7] concerns Trypanosoma cruzi. Briefly: Antiparasitic activity against Trypanosoma cruzi. The note with it: read-out: ED50 (the source's name). Format: functional.
Assay [8] relates to Trypanosoma cruzi. Briefly: Antiparasitic activity against Trypanosoma cruzi at the dose of 1 uM. The format is functional.
Assay [9] concerns the target T3, Glutathione reductase, mitochondrial (Homo sapiens) (UniProt P00390).
T3 sequence (whole entry): T2 sequence (P00390 whole entry)
Description: Compound at 1 mM was tested for the inhibition of human erythrocyte glutathione reductase; No inhibition.

Where “and” joins values, the source holds several entries; their conditions need not be identical. Equal values may be shown once. Calls of active or inactive are those of the source. The calls are words filed in the database; no cut-off is given here.

T1 sequence (P28593 whole entry): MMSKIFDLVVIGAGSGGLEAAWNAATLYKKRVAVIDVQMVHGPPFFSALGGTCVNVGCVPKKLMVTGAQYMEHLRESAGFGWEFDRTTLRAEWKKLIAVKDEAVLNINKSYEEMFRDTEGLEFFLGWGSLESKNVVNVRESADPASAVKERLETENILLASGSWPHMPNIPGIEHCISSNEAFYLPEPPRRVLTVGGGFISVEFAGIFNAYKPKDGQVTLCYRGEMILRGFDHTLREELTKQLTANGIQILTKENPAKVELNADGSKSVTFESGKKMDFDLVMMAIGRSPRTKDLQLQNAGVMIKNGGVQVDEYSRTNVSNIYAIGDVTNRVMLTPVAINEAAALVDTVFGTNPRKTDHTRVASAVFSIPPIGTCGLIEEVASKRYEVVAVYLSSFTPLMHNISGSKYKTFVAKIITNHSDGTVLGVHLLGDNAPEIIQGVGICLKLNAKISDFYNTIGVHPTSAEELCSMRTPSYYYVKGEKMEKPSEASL

In [1], `COc1cc(C[N+](C)(C)CCCN2c3ccccc3Sc3ccc(Cl)cc32)cc(OC)c1` registered a concentration for half-maximal inhibition (IC50) of 5.4 µM. This compound also came in with a Ki in assay [2] of 0.77 µM.
On to `C[N+](C)(CCCN1c2ccccc2Sc2ccc(Cl)cc21)CC1CCCCC1`, for which, in assay [1], the IC50 was 10.5 µM. For the same compound, the Ki in [3] turned out to be 2000 µM; in assay [2] it was 2.3 µM. Besides, in assay [4], the EC50 was 0.159 µg/mL and 320 nM.
For `Cc1ccc(C[N+](C)(C)CCCN2c3ccccc3Sc3ccc(Cl)cc32)cc1`, the 50% inhibitory concentration (IC50) in assay [1] amounted to 10.8 µM. Besides, the EC50 in assay [4] was 0.205 µg/mL and 410 nM. The same compound registered a Ki in assay [2] of 1.8 µM.
`C[N+](C)(CCCN1c2ccccc2Sc2ccc(Cl)cc21)Cc1cccc(Cl)c1` had a concentration for half-maximal inhibition (IC50) in assay [1] of 6.6 µM. For the same compound, in [4], the EC50 is 0.245 µg/mL and 470 nM. Also, in assay [2], the affinity, expressed as Ki, was 2.4 µM.
In assay [1], `Cc1cc(C(=O)C[N+](C)(C)CCCN2c3ccccc3Sc3ccc(Cl)cc32)ccc1Cl` registered an IC50 of 8.6 µM. The EC50 in assay [4] was 0.159 µg/mL and 280 nM. The compound further registered a Ki in assay [2] of 1.43 µM.
Take `C[N+](C)(CCCN1c2ccccc2Sc2ccc(Cl)cc21)CC(=O)c1ccc2ccc3cccc4ccc1c2c34`: in assay [5], the ED50 came out at 0.475 µg/mL.
`C[N+](C)(CCCN1c2ccccc2Sc2ccc(Cl)cc21)Cc1ccc(Br)cc1` had an IC50 in assay [1] of 11.9 µM. Besides, the EC50 in [4] is 0.508 µg/mL and 900 nM. This compound also registered an inhibitory constant (Ki) in assay [2] of 1.5 µM.
For the compound `C[N+](C)(CCCN1c2ccccc2Sc2ccc(Cl)cc21)Cc1ccc(OCc2ccccc2)cc1`, the IC50 in [1] worked out at 10.4 µM. Also, in [4], the EC50 is 0.191 µg/mL and 350 nM. Further, the inhibition constant Ki in [2] amounted to 0.47 µM.
`C[N+](C)(CCCN1c2ccccc2Sc2ccc(Cl)cc21)Cc1ccc(Cl)cc1` came in with a 50% inhibitory concentration (IC50) in [1] of 12.7 µM. In addition, the Ki in assay [3] was 2200 µM; in [2], 1.7 µM. Moreover, the EC50 in [4] is 0.675 µg/mL and 1.41 µM.
In assay [1], `C[N+](C)(CCCN1c2ccccc2Sc2ccc(Cl)cc21)C(c1ccccc1)c1ccccc1` returned a 50% inhibitory concentration (IC50) of 1.2 µM. Also, the EC50 in assay [4] was 0.035 µg/mL and 62 nM. The Ki in [2] came out at 0.71 µM.
`C[N+](C)(CCCN1c2ccccc2Sc2ccc(Cl)cc21)Cc1ccc([N+](=O)[O-])cc1.[Cl-]`: half-maximal inhibition in assay [1] (IC50) required 17.9 µM. In addition, in [4], the EC50 was 0.348 µg/mL and 650 nM. In assay [2], the Ki came to 2.98 µM.
For `C[N+](C)(CCCN1c2ccccc2Sc2ccc(Cl)cc21)Cc1ccc(Cl)c(Cl)c1`, in assay [1], it took 0.78 µM to reach half-maximal inhibition (IC50). Besides, in assay [4], the EC50 is 0.546 µg/mL and 1.07 µM. The same compound returned a Ki in [2] of 0.12 µM.
In turn, `C[N+](C)(C)CCCN1c2ccccc2Sc2ccc(Cl)cc21` displayed an IC50 in [1] of 28 µM. Also, in [2], affinity was put at a Ki of 1.1 µM.
`CC(C)(C)c1ccc(C[N+](C)(C)CCCN2c3ccccc3Sc3ccc(Cl)cc32)cc1` gave an IC50 in assay [1] of 4.1 µM. In assay [6], this compound returned an inhibition at 3 µM of 66.2%. In addition, the EC50 is less than 1 µM in assay [7]; 0.023 µg/mL and 42 nM in assay [4]. This compound also displayed an inhibition at 1 µM in [8] of 59.2%. The same compound yielded an inhibition constant (Ki) in assay [2] of 0.68 µM.
As for `CN(C)CCCN1c2ccccc2Sc2ccc(Cl)cc21`, the NI entry in [9] is “inactive”.
Turning to `C[N+](C)(CCCN1c2ccccc2Sc2ccc(Cl)cc21)Cc1c(F)c(F)c(F)c(F)c1F`, in [1], the midpoint of inhibition, the IC50, lay at 10 µM. In assay [4], the EC50 is 1.48 µg/mL and 2.55 µM. The compound also displayed a Ki in assay [2] of 1.67 µM.
For the compound `C[N+](C)(CCCN1c2ccccc2Sc2ccc(Cl)cc21)Cc1ccc2ccccc2c1`, in assay [1], the IC50 amounted to 9.3 µM. The EC50 in assay [4] was 0.068 µg/mL and 120 nM. Further, in assay [2], the Ki is 1.55 µM.
The compound `C[N+](C)(CCCN1c2ccccc2Sc2ccc(Cl)cc21)Cc1ccccc1` had a half-inhibitory concentration (IC50) in assay [1] of 8.02 µM. In assay [2], the Ki was 1.3 µM.
In the same order, the values of `Cc1ccc(C[N+](C)(C)CCCN2c3ccccc3Sc3ccc(Cl)cc32)cc1C` are 3.9 µM and 0.47 µM.
Compound `COc1ccc2c(C[N+](C)(C)CCCN3c4ccccc4Sc4ccc(Cl)cc43)cc(=O)oc2c1` showed an IC50 in assay [1] of 2.95 µM. The EC50 in [4] was 3.11 µg/mL and 5.28 µM. Moreover, the Ki in assay [2] came out at 0.56 µM.
Compound `C[N+](C)(CCCN1c2ccccc2Sc2ccc(Cl)cc21)CC(=O)C12CC3CC(CC(C3)C1)C2` gave an IC50 in assay [1] of 12.8 µM. This compound also came in with an inhibition constant (Ki) in [2] of 1.23 µM.
